Bioassay records (PubChem BioAssay)
S1P3 ag: human S1P3 receptor agonists, primary screen, cell-based, primary and confirmation, NFAT-BLA reporter. AID 373, 2006. hit rate 0.1% among 60,000. activation, % at 4.5 µM. S1P3 NFAT-BLA reporter cells, agonism, FRET ratio; relative to 1 µM S1P, basal subtracted. Sphingosine 1-phosphate receptor 3 (Homo sapiens), Q99500;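 active = activation above the screen-wide mean plus 3 SD, cut at about 4.5% in these data, passing the limit was not always enough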
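Assay system: CHO cells stably expressing human S1P3, Gα16 and NFAT-β-lactamase reporter. Timing: overnight plating, 4 h compound 37 °C, 2 h substrate RT. Signal: β-lactamase FRET emission ratio 460/535 nm. Measure: percent activation versus median 1 µM S1P response, basal-subtracted, per plate. Repeats: primary screen single test, confirmation screen in triplicate.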
5-HT1A blocker: human 5-HT1a receptor antagonists, primary screen, cell-based, CHO, Ga15 NFAT-bla reporter; AID 612, 2007; 5-hydroxytryptamine receptor 1A (Homo sapiens), P08908; inhibition, % at 10 µM; hit rate 0.68% among 62,000; CHO 5-HT1a Ga15 NFAT-bla reporter, antagonist mode;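 active = inhibition above the mean of all tested compounds plus 3 SD, cut at about 43% in these data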;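 note: receptor stimulated by 5-CT agonist at 100 nM near EC80; beta-lactamase reporter measured by ratiometric fluorescence of a cleavable substrate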
Target sequence (P08908 whole entry, looked up): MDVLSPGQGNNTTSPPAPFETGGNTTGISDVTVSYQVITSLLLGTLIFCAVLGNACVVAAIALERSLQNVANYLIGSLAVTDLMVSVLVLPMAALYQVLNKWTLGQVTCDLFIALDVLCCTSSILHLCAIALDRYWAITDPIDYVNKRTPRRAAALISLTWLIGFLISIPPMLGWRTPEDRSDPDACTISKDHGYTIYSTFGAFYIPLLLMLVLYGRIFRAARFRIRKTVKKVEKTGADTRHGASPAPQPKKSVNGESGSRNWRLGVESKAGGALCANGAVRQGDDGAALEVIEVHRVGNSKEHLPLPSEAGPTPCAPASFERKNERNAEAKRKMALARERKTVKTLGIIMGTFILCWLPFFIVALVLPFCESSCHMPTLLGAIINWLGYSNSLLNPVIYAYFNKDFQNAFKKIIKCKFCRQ
5HT1E ag: 5-HT1E receptor agonists, primary screen, cell-based, HTS | 5-hydroxytryptamine receptor 1E (Homo sapiens), P28566 | CHO 5-HT1E Ga15 NFAT-bla reporter, FRET; 0% DMSO wells, 100% control agonist wells | activation, % at 6 µM | hit rate 0.69% among 65,000;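 active = activation above a set limit, the screen-wide mean activation plus 3 SD, cut at about 8.5% in these data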
HTR1A agonist: human 5-HT1a receptor agonists, primary screen, cell-based, CHO, Ga15 NFAT-bla reporter. CHO 5-HT1a Ga15 NFAT-bla reporter, FRET ratio; 0% basal, 100% maximal reference agonist. AID 567, 2006. hit rate 0.56% among 65,000. 5-hydroxytryptamine receptor 1A (Homo sapiens), P08908. activation, % at 10 µM;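 active = activation above the screen-wide mean activation plus 3 SD, cut at about 19% in these data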
HTR1E antagonist: 5-HT1E receptor antagonists, primary screen, cell-based, HTS; CHO 5-HT1E Ga15 NFAT-bla reporter, FRET, antagonist; hit rate 0.99% among 65,000; inhibition, % at 6 µM; AID 571, 2007;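 active = inhibition above a set limit, the mean inhibition across every tested compound plus 3 SD, cut at about 29% in these data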;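 note: signal is the 460 over 535 nm emission ratio of beta-lactamase substrate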
S1P1 ag pot: S1P1 agonists and agonism potentiators, primary screen, cell-based, primary and confirmation screens, CRE-bla reporter; Sphingosine 1-phosphate receptor 1 (Homo sapiens), P21453; S1P1 CRE-bla cells, forskolin, beta-lactamase FRET, potentiator mode; S1P1 agonist co-added at EC20, 2 nM; 100% = saturating reference agonist, 0% = basal; activation, % at 9.5 µM; hit rate 0.57% among 56,000; AID 449, 2006;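 active = activation above a cutoff set at the mean activation of all tested compounds plus 3 SD, cut at about 54% in these data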;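 note: forskolin at 4 µM as EC80 and the EC20 agonist is SEW2871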
Hits are given with their value; n = inactive; x = no result shown. Most compounds without a hit are left out; they make up all but 3% or so of the library.

SMILES | S1P3 ag | 5-HT1A blocker | 5HT1E ag | HTR1A agonist | HTR1E antagonist | S1P1 ag pot
CCOC(=O)C1CCN(c2ncnc3c2cnn3-c2ccccc2)CC1 | n | n | n | 30.1 | n | n
Brc1ccc(CSc2nnc(-c3ccccn3)n2Cc2ccco2)cc1 | x | 65 | n | n | n | x
CCCc1cc(C(=O)Nc2sc(C)c(CC)c2C#N)no1 | n | n | n | n | n | 74
Fc1ccc2[nH]c3c(N4CCN(c5ccccc5)CC4)ncnc3c2c1 | n | x | n | n | n | 106
COc1ccccc1-c1nnc2sc(-c3cc4ccccc4o3)nn12 | n | n | n | n | 36.2 | n
Cc1nc2c(C(=O)NCc3ccc(F)cc3)c[nH]n2c(=O)c1Cl | x | n | n | n | n | x
COc1ccc(C2=NOC(C(=O)NCc3ccc(F)cc3)C2)cc1 (configuration not stated) | n | n | n | n | 56 | n
CC(=O)NCCN=Cc1sc2ccccc2c1O | x | n | n | 49 | n | x
CCCS(=O)(=O)N1CCCC(C(=O)NCCN2CCC(Cc3ccccc3)CC2)C1 (configuration not stated) | n | 46 | n | n | n | n
c1ccc(C(Cc2nc(-c3ccncc3)no2)c2ccccc2)cc1 | 42 | n | n | n | n | x
COc1cc2[nH]c3c(N4CCN(c5ccccn5)CC4)ncnc3c2cc1OC | n | n | n | n | n | n
O=C1CN(C(=O)c2ccc(Br)o2)C(c2ccccc2)c2cc(Br)ccc2N1 (configuration not stated) | n | n | n | n | n | n
O=C(NCC1CCCO1)c1cc2n(n1)C(C(F)(F)F)CC(c1ccc(F)cc1)N2 (configuration not stated) | n | n | n | n | n | n
COc1cc(C2C(C#N)=C(N)Oc3cc(N)ccc32)cc(OC)c1OC (configuration not stated) | n | x | n | n | 56.9 | n
C=CCOc1nc(-c2ccncc2)nc2ccccc12 | n | x | n | n | n | n
COc1cc2c(cc1OC)-c1cc(NC3CCCCC3)nc(=O)n1CC2 | n | n | n | n | 36.1 | n
COc1ccccc1N1CCN(Cc2ccco2)CC1 | n | n | 9.2 | n | n | n
Cc1noc(C)c1CSc1nnc2n(-c3ccccc3)c(=O)c3ccccc3n12 | n | n | n | n | n | n
CCOC(=O)N1CCN(S(=O)(=O)c2ccc(F)c(C(=O)Nc3cccc(C)c3C)c2)CC1 | n | n | n | n | n | n
COc1ccc(OCC(O)Cn2c(=N)n(Cc3ccccc3)c3ccccc32)cc1 (configuration not stated) | n | 47.5 | n | n | n | n
COc1ccc(C(c2nnnn2CC2CCCO2)N2CCN(c3cccc(C)c3C)CC2)cc1 (configuration not stated) | n | n | n | n | n | n
Nc1nonc1-c1nc2ccccc2n1Cc1ccc(F)cc1Cl | n | 63 | n | n | n | n
COCc1cc(CN2CCCC2)c(O)c2ncccc12 | n | n | n | n | n | n
CCCCOc1ncnc2c1[nH]c1ccc(F)cc12 | n | n | n | n | n | 116
Cc1cc(C)n(C(C)n2nc(C)cc2C)n1 | n | n | n | n | n | n
CCN=c1scc(-c2ccc3c(c2)NC(=O)CO3)n1N=C1CCCC1 | n | n | n | n | n | 64
CCOc1ccccc1-c1cc(-c2ccc(OC)cc2)nc2c1c(=O)n(C)c(=O)n2C | n | n | n | n | n | n
N=c1c(C(=O)NCc2ccco2)cc2c(=O)n3ccccc3nc2n1Cc1ccc(Cl)cc1 | 4.8 | n | n | 27 | n | n
COc1cccc(C(=O)Nc2ccc(C(=O)O)cc2)c1 | n | n | n | n | n | n
